This note sets out measurements from ChEMBL document CHEMBL2203081 (Bioorg Med Chem Lett, 2012).

The source made the active and inactive calls. The rule behind the calls is not given here.

Assay [1] has as its target Cyclin-dependent kinase 2 (Homo sapiens) (UniProt P24941). As to the kind of experiment: Inhibition of CDK2 assessed as residual activity at 10 uM relative to control.
For assay [2], the target named is Mitogen-activated protein kinase kinase kinase 9 (Homo sapiens) (UniProt P80192). As to the kind of experiment: Inhibition of MLK1 assessed as residual activity at 10 uM relative to control.
For assay [3], the target named is Ephrin type-A receptor 7 (Homo sapiens) (UniProt Q15375). As to the kind of experiment: Inhibition of EPHA7 assessed as residual activity at 10 uM relative to control. In a few lines: (§1)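 Competition kinase-binding assay (KINOMEscan) across a non-redundant panel of 329 kinases beyond the radiometric panel; residual binding expressed relative to control.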
Assay [4] concerns the target Mitogen-activated protein kinase 13 (Homo sapiens) (UniProt O15264). As to the kind of experiment: Inhibition of p38-delta assessed as residual activity at 10 uM relative to control.
For assay [5], the target named is Mitogen-activated protein kinase kinase kinase 10 (Homo sapiens) (UniProt Q02779). As to the kind of experiment: Inhibition of MLK2 assessed as residual activity at 10 uM relative to control.
The target of assay [6] is Phosphatidylinositol 4-phosphate 5-kinase type-1 alpha (Homo sapiens) (UniProt Q99755). The experiment in a line: Inhibition of PIP5K1A assessed as residual activity at 10 uM relative to control.
Assay [7] concerns the target Ribosomal protein S6 kinase alpha-5 (Homo sapiens) (UniProt O75582). The experiment in a line: Inhibition of RPS6KA5 N-terminal domain 1 assessed as residual activity at 10 uM relative to control.
Assay [8] deals with T1, Ephrin type-B receptor 2 (Homo sapiens) (UniProt P29323).
T1 sequence (whole entry): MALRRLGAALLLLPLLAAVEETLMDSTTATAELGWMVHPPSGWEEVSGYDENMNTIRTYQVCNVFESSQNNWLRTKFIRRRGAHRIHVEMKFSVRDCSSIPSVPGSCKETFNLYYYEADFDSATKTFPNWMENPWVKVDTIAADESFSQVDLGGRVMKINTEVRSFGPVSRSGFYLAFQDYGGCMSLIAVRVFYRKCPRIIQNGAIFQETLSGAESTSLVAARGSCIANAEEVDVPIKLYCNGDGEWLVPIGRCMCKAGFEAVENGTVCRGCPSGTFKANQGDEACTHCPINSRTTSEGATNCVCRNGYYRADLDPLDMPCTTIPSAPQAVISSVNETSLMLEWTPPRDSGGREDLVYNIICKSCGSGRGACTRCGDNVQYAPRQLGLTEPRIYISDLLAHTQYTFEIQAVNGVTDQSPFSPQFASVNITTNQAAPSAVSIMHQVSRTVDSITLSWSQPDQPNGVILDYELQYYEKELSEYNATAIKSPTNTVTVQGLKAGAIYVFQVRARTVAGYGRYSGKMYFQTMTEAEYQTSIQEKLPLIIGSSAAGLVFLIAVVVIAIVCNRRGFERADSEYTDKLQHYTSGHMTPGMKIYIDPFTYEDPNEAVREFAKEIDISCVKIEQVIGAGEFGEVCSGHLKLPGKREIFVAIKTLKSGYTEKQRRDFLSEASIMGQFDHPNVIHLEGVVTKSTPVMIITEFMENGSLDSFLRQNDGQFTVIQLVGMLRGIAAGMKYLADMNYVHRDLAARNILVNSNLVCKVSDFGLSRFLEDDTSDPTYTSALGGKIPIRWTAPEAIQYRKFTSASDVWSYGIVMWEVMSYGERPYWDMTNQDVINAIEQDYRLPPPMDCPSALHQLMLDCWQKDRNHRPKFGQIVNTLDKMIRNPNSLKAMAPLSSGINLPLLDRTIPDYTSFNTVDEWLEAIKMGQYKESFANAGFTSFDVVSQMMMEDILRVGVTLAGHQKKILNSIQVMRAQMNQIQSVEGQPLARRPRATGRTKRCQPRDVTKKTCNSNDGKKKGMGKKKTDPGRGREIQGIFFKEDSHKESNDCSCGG
The experiment in a line: Inhibition of EPHB2 assessed as residual activity at 10 uM relative to control. In a few lines: as §1

The target of assay [9] is Inhibitor of nuclear factor kappa-B kinase subunit epsilon (Homo sapiens) (UniProt Q14164). The experiment in a line: Inhibition of IKKe assessed as residual activity at 10 uM.
Assay [10] deals with Epidermal growth factor receptor (Homo sapiens) (UniProt P04626+P00533+Q15303+P21860). The experiment in a line: Inhibition of EGFR S752-I759del mutant assessed as residual activity at 10 uM relative to control. It is filed as protein assay. In a few lines:
as §1

For assay [11], the target named is Cyclin-dependent kinase-like 2 (Homo sapiens) (UniProt Q92772). As to the kind of experiment: Inhibition of CDKL2 assessed as residual activity at 10 uM relative to control.
The target of assay [12] is Leucine-rich repeat serine/threonine-protein kinase 2 (Homo sapiens) (UniProt Q5S007). The note with it: HEK293, 0.3 to 1 uM.
In assay [13] the target is ALK tyrosine kinase receptor (Homo sapiens) (UniProt Q9UM73). As to the kind of experiment: Inhibition of ALK assessed as residual activity at 10 uM relative to control.
The target of assay [14] is Rho-associated protein kinase 2 (Homo sapiens) (UniProt O75116). As to the kind of experiment: Inhibition of ROCK2 assessed as residual activity at 10 uM relative to control.
Assay [15] addresses Phosphorylase b kinase gamma catalytic chain, skeletal muscle/heart isoform (Homo sapiens) (UniProt Q16816). The experiment in a line: Inhibition of PHKG1 assessed as residual activity at 10 uM relative to control.
The target of assay [16] is Mitogen-activated protein kinase 1 (Homo sapiens) (UniProt P28482). As to the kind of experiment: Inhibition of ERK2 assessed as residual activity at 1 uM. In short, it runs like this:
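Radioactivity-based enzymatic activity assay of the named kinase, run as part of a 131-kinase specificity panel at the National Centre for Protein Kinase Profiling (Dundee). Residual activity was read at the stated single inhibitor concentration.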

Assay [17] has as its target Cyclin-dependent kinase 11B (Homo sapiens) (UniProt P21127). The experiment in a line: Inhibition of CDC2L1 assessed as residual activity at 10 uM relative to control.
In assay [18] the target is Serine/threonine-protein kinase 3 (Homo sapiens) (UniProt Q13188). The experiment in a line: Inhibition of MST2 assessed as residual activity at 10 uM relative to control.
The target in assay [19] is Serine/threonine-protein kinase OSR1 (Homo sapiens) (UniProt O95747). The experiment in a line: Inhibition of OSR1 assessed as residual activity at 10 uM relative to control.
In assay [20] the target is Casein kinase I isoform delta (Homo sapiens) (UniProt P48730). The experiment in a line: Inhibition of CK1d assessed as residual activity at 1 uM. In a few lines: (§2)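 Radioactivity-based enzymatic assay against a panel of 131 kinases (Dundee profiling). Activity remaining was measured with compound present at the stated concentration.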
Assay [21] addresses Protein-tyrosine kinase 6 (Homo sapiens) (UniProt Q13882). As to the kind of experiment: Inhibition of BRK assessed as residual activity at 1 uM. In a few lines:
as §2

Sequence of Mitogen-activated protein kinase 13 (Homo sapiens) (O15264 whole entry): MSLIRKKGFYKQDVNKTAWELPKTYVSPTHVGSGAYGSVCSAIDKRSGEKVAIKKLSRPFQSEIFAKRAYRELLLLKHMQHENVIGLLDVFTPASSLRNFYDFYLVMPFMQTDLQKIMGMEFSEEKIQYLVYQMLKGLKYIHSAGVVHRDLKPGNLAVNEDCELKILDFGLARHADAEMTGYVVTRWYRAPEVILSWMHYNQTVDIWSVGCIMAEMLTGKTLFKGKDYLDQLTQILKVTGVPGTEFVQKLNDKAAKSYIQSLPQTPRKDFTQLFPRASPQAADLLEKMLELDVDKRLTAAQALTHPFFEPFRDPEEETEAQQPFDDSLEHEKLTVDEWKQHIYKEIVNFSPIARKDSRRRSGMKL
Sequence of Cyclin-dependent kinase-like 2 (Homo sapiens) (Q92772 whole entry): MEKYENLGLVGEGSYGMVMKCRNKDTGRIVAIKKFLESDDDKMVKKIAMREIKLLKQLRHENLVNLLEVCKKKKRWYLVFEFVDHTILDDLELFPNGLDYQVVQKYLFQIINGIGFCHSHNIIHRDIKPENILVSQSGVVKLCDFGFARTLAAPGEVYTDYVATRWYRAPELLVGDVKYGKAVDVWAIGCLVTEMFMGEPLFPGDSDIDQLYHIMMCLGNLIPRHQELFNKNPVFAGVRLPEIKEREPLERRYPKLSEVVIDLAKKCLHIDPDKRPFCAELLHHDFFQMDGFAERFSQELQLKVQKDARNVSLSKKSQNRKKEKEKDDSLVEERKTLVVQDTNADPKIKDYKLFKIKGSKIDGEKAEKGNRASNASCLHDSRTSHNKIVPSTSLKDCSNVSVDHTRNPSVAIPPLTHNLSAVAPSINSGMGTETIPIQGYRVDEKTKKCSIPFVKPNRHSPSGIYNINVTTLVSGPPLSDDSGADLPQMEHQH
Sequence of ALK tyrosine kinase receptor (Homo sapiens) (Q9UM73 19-1620 limits assumed): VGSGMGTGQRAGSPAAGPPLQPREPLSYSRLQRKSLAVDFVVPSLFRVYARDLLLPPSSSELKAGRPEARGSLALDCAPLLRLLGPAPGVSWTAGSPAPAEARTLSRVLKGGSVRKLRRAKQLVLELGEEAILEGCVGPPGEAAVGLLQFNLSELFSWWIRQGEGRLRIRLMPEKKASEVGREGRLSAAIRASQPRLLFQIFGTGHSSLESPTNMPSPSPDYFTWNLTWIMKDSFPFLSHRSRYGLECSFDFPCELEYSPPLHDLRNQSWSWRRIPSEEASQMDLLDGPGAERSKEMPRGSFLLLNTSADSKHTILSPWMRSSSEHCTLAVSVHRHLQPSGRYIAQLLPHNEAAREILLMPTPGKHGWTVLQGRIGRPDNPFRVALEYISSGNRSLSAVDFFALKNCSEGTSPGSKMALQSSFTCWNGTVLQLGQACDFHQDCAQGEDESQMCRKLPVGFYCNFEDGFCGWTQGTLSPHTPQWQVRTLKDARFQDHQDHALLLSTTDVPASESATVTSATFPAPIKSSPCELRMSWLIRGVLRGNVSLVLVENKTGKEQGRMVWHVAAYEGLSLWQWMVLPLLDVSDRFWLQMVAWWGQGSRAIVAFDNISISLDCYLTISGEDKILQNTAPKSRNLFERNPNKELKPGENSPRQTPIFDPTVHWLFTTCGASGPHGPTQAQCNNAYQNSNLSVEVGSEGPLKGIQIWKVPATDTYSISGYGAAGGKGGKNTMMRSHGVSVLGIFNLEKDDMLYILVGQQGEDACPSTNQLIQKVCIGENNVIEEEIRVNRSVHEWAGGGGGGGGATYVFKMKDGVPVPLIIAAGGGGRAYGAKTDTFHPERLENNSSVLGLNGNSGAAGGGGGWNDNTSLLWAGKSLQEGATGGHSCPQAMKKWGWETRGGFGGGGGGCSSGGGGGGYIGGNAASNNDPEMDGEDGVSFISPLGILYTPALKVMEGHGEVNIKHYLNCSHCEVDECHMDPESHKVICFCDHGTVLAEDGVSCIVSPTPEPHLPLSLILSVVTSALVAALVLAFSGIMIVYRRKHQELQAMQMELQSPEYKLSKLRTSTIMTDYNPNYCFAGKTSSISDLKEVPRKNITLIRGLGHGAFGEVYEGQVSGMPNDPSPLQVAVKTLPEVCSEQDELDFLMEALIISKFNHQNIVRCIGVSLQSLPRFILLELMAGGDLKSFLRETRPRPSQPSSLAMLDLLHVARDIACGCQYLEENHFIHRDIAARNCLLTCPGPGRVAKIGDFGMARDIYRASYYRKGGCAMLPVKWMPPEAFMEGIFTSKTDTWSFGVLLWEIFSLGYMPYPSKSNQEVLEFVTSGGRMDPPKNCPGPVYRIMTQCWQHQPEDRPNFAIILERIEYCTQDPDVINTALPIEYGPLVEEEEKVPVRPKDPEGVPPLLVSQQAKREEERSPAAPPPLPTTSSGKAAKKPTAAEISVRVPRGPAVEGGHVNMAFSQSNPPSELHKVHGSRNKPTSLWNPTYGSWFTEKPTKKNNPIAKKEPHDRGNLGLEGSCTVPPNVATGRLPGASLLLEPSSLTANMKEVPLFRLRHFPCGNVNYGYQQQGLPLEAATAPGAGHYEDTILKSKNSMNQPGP
Sequence of Phosphatidylinositol 4-phosphate 5-kinase type-1 alpha (Homo sapiens) (Q99755 whole entry, the tested form may be a part): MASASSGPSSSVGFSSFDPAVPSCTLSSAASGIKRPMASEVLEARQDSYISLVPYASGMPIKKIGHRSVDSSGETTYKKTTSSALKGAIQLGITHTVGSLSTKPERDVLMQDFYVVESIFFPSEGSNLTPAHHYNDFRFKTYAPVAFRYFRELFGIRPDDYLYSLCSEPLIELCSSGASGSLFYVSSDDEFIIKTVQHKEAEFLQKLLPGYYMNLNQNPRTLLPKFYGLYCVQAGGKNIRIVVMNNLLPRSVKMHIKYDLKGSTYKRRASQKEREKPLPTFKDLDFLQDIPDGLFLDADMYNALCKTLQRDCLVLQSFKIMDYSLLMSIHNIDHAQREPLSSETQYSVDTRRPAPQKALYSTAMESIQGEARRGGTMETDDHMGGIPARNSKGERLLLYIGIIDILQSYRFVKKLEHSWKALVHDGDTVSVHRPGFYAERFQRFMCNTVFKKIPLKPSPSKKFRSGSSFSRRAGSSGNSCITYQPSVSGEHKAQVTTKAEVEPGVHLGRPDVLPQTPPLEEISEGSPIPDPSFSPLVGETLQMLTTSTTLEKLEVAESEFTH
Sequence of Mitogen-activated protein kinase kinase kinase 9 (Homo sapiens) (P80192 whole entry, looked up): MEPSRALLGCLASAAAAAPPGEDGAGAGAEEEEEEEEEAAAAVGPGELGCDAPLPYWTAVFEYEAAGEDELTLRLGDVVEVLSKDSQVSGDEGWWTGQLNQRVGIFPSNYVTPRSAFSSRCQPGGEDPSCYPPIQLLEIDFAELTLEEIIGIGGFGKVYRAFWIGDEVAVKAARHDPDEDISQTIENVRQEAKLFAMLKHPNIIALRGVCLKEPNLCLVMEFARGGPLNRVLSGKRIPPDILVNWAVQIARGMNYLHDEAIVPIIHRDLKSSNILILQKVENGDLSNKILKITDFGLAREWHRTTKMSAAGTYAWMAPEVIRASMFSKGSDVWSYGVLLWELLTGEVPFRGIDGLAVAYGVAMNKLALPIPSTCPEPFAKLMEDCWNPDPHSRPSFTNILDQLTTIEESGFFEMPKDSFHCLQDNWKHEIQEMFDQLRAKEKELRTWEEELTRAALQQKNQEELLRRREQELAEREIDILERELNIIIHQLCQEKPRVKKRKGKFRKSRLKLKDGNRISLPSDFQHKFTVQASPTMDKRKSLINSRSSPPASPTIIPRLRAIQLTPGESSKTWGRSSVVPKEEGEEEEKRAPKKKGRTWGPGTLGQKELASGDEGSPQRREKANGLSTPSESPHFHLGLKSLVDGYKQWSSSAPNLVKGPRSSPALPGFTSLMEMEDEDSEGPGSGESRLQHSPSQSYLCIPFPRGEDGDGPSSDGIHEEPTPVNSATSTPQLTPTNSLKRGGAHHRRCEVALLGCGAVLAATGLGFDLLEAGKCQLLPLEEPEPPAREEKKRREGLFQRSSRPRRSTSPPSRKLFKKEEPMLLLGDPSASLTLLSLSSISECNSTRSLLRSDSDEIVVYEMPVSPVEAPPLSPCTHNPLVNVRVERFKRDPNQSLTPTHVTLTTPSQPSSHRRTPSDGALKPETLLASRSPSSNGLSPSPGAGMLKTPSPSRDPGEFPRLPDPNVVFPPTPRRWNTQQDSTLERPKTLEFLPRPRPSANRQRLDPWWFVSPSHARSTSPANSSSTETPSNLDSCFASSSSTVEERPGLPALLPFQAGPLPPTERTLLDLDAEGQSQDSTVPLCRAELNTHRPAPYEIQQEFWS
Sequence of Casein kinase I isoform delta (Homo sapiens) (P48730 whole entry, looked up, canonical isoform): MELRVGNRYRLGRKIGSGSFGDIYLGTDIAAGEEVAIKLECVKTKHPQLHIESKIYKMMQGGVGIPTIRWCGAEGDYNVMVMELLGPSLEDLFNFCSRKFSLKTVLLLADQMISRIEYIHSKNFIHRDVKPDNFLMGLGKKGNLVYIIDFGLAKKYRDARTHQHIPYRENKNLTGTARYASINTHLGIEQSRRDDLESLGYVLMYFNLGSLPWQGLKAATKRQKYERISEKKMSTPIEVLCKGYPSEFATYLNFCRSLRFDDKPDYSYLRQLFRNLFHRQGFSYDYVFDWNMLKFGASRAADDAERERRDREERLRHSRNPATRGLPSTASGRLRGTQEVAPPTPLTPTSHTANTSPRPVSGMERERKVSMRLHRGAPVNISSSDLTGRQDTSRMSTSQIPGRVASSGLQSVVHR
Sequence of Protein-tyrosine kinase 6 (Homo sapiens) (Q13882 whole entry, looked up): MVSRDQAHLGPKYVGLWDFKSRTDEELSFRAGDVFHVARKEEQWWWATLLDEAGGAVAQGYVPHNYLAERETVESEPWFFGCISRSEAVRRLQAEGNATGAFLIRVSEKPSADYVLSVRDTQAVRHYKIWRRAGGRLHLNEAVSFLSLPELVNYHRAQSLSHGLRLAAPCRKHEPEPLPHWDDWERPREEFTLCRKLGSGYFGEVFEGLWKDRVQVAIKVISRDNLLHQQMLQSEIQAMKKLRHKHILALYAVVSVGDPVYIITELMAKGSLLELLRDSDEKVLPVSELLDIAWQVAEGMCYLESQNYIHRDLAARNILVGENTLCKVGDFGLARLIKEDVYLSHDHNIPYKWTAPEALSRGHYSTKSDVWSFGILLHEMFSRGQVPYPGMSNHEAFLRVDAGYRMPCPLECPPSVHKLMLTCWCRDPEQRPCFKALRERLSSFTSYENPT

As for `O=C(Nc1cccnc1)c1cc(-c2ccnc(F)c2)ccc1OCc1ccccc1`, the Activity in [1] came to 53%; in [2] it was 74%; in assay [3], 60%; in assay [4], 75%; in [5] it was 77%; in [6], 73%. For the same compound, the Activity in assay [7] worked out at 77%; in assay [8], 71%; in assay [9], 102%; in [10], 81%; in assay [11], 77%; in [13], 7.2%. In addition, the Activity in [14] was 47%; in assay [15], 80%; in assay [16], 104%; in [17] it was 67%; in [18], 23%; in [19] it was 63%. For the same compound, the values for the Activity in assay [20] and in assay [21] were 107% and 103%, respectively. Also, the inhibition entry in assay [12] is “Active”.
